Experimental data: ChEMBL document CHEMBL3351503, “Imidazopyridine- and purine-thioacetamide derivatives: potent inhibitors of nucleotide pyrophosphatase/phosphodiesterase 1 (NPP1)” (J Med Chem, 2014)
pKi: −log10 of the molar value.

Columns and labels:
[1] = molecular target: T1, Ectonucleotide pyrophosphatase/phosphodiesterase family member 1 (Homo sapiens, UniProt P22413); experiment: Inhibition of human NPP1 using p-Nph-5'-TMP as substrate
T1 sequence (P22413 whole entry): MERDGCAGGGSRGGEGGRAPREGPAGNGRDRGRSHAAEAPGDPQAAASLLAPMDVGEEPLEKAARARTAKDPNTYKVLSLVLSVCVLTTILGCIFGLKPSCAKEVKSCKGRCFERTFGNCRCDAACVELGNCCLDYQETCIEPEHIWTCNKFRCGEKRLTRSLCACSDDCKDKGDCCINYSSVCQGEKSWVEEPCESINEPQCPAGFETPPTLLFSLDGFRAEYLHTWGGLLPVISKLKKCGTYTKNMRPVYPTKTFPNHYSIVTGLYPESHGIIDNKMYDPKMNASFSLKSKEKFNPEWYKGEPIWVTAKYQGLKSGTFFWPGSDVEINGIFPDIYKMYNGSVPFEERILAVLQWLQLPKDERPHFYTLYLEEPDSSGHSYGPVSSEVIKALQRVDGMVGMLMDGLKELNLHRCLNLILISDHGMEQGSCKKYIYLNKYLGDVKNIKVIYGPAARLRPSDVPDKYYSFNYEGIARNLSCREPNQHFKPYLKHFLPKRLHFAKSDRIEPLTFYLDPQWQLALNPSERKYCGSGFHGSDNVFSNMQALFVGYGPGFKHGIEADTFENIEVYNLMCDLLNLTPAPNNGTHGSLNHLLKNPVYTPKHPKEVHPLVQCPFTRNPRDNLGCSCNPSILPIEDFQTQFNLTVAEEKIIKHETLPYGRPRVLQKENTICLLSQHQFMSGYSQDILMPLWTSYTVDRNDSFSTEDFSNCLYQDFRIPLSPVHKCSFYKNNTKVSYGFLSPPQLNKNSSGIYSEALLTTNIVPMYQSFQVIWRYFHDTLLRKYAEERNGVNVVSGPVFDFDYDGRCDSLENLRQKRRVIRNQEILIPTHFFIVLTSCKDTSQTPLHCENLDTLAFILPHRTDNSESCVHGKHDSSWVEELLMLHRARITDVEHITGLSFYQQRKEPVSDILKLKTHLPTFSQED

[2] = molecular target: T1, Ectonucleotide pyrophosphatase/phosphodiesterase family member 1; experiment: Competitive inhibition of human NPP1 using p-Nph-5'-TMP as substrate by Lineweaver-Burk plot analysis
[3] = molecular target: T1, Ectonucleotide pyrophosphatase/phosphodiesterase family member 1; experiment: Competitive inhibition of human NPP1 using ATP as substrate by Lineweaver-Burk plot analysis
[4] = molecular target: T2, Ectonucleotide pyrophosphatase/phosphodiesterase family member 1 (Homo sapiens) (UniProt P22413); experiment: Inhibition of human NPP1 using p-Nph-5'-TMP as substrate at 10 uM
T2 sequence (whole entry): T1 sequence (P22413 whole entry)
How it was run: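 Single-point screen at 10 μM compound against soluble human NPP1 (20 ng), 400 μM p-Nph-5′-TMP, 50 mM Tris pH 9.0, 1 mM CaCl2, 200 μM ZnCl2, 37 °C 15 min, NaOH stop; percent inhibition from p-nitrophenolate absorbance at 400 nm; compounds in DMSO (10 mM stock).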

Autotaxin = Autotaxin (Homo sapiens, UniProt Q13822); experiment: Competitive inhibition of human NPP2 using lysophosphotidylcholine as substrate
[5] = molecular target: T3, Ectonucleotide pyrophosphatase/phosphodiesterase family member 3 (Homo sapiens, UniProt O14638); experiment: Competitive inhibition of human NPP3 using ATP as substrate
T3 sequence (O14638 whole entry): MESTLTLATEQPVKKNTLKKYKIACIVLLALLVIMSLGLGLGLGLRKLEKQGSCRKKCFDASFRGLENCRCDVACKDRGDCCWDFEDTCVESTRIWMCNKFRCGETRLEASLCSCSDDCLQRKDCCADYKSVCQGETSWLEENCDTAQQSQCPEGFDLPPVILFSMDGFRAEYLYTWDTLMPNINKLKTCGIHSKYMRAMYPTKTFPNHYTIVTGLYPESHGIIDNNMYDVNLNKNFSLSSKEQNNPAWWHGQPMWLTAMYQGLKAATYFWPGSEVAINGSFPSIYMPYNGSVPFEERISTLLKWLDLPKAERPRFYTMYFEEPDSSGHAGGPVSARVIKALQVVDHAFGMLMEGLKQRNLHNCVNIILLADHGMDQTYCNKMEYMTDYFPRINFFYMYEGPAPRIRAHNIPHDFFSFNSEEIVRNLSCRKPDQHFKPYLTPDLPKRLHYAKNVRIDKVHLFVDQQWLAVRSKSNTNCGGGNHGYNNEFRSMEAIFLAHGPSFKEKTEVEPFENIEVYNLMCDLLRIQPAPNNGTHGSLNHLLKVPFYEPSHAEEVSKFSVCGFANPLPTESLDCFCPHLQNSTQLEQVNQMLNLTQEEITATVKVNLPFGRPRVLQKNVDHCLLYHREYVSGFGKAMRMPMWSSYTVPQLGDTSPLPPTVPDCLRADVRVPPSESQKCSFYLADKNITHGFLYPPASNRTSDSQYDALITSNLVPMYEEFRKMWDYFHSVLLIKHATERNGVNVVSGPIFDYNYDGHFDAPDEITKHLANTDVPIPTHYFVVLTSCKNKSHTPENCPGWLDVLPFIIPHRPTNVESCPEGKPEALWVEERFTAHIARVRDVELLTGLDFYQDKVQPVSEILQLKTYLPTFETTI

Row | pKi [1] | pKi [2] | pKi [3] | inhibition [4] [%] | Compound | other results
1 | 5.44 | 5.44 | 4.17 |  | COc1ccc(NC(=O)CSc2nc3c(SC)nc(N)nc3[nH]2)cc1OC | 
2 |  |  |  | 17 | O=C(CSc1nc2cccnc2[nH]1)Nc1ccc(Cl)cc1 | 
3 |  |  |  | 12 | COc1ccc(OC)c(NC(=O)CSc2nc3cccnc3[nH]2)c1 | 
4 |  |  |  | 21 | COc1ccccc1NC(=O)CSc1nc2ccc[nH]c-2n1 | 
5 |  |  |  | 23 | O=C(CSc1nc2cccnc2[nH]1)Nc1cccc(Br)c1 | 
6 |  |  |  | 19 | Cc1cccc(C)c1NC(=O)CSc1nc2cccnc2[nH]1 | 
7 |  |  |  | 58 | COc1ccc(NC(=O)CSc2nc3ccc(N(C)C)nc3[nH]2)cc1OC | 
8 |  |  |  | 61 | COc1ccc(NC(=O)CSc2nc3ccc(OCC(F)(F)F)nc3[nH]2)cc1OC | 
9 |  |  |  | 11 | Cc1ccc(NC(=O)CSc2nc3cccnc3[nH]2)cc1C | 
10 |  |  |  | 30 | O=C(CSc1nc2cccnc2[nH]1)Nc1ccccc1 | 
11 | 6.66 | 6.66 | 4.65 |  | COc1ccc(NC(=O)CSc2nc3ccc[nH]c-3n2)cc1OC | 
12 |  |  |  | 10 | O=C(CSc1nc2cccnc2[nH]1)Nc1ccc(Cl)c(Cl)c1 | 
13 |  |  |  | 23 | CN(C)c1ccc(NC(=O)CSc2nc3cccnc3[nH]2)cc1 | 
14 | 6.55 | 6.55 | 4.80 |  | COc1ccc(NC(=O)CSc2nc3cncnc3[nH]2)cc1OC | 
15 |  |  |  | 30 | COc1cccc(NC(=O)CSc2nc3cccnc3[nH]2)c1 | 
16 |  |  |  | 13 | O=C(CSc1nc2cccnc2[nH]1)Nc1ccccc1F | 
17 |  |  |  | 45 | COc1ccc(NC(=O)CSc2nc3ccc(N4CCOCC4)nc3[nH]2)cc1OC | 
18 |  |  |  | 6 | COc1ccc(NC(=O)C(C)Sc2nc3cccnc3[nH]2)cc1OC (centres undefined) | 
19 | 6.88 | 6.88 | 4.52 |  | COc1ccc(NC(=O)CSc2nc3nccnc3[nH]2)cc1OC | 
20 | 7.45 | 7.45 | 4.65 |  | COc1ccc(NC(=O)CSc2nc3c(=O)[nH]c(=O)[nH]c3[nH]2)cc1OC | 
21 |  |  |  | 23 | COc1ccc(NC(=O)CSc2nc3c(=O)n(C)c(=O)n(C)c3[nH]2)cc1OC | 
22 |  |  |  | 8 | COc1ccc(NC(=O)CSc2nc3cccnc3[nH]2)c(OC)c1 | 
23 | 6.72 | 6.72 | 4.97 |  | COc1ccc(NC(=O)CSc2nc3cc(Br)cnc3[nH]2)cc1OC | 
24 |  |  |  | 38 | COc1cc(NC(=O)CSc2nc3cccnc3[nH]2)cc(OC)c1 | 
25 |  |  |  | 35 | COc1ccc(NC(=O)CSc2nc3ccc(N4CCN(C)CC4)nc3[nH]2)cc1OC | 
26 | 7.70 | 7.70 | 4.84 |  | COc1ccc(NC(=O)CSc2nc3c(=O)[nH]cnc3[nH]2)cc1OC | 

Row | pKi [1] | pKi [2] | pKi [3] | inhibition [4] [%] | Compound | other results
27 |  |  |  | 59 | COc1ccc(NC(=O)CSc2nc3ccc(SC)nc3[nH]2)cc1OC | 
28 |  |  |  |  | COc1ccc2nc(SCC(=O)Nc3ccc(OC)c(OC)c3)[nH]c2n1 | pKi (Autotaxin): 4.15; pKi [5]: 4.17
29 |  |  |  | 64 | COc1ccc(NC(=O)CSc2ncc[nH]2)cc1OC | 
30 | 6.86 | 6.86 | 5.01 |  | COc1ccc(NC(=O)CSc2nc3cc(Cl)cnc3[nH]2)cc1OC | 
31 |  |  |  | 15 | CCOC(=O)c1cccc(NC(=O)CSc2nc3cccnc3[nH]2)c1 | 
32 |  |  |  | 13 | COc1ccc(NC(=O)CCSc2nc3cccnc3[nH]2)cc1OC | 
33 |  |  |  | 48 | COc1ccc(NC(=O)CSc2nc3cccnc3[nH]2)cc1 | 
34 | 5.46 | 5.46 | 4.11 |  | COc1ccc(NC(=O)CSc2nc3c(N)nc(N)nc3[nH]2)cc1OC | 
35 |  |  |  | 50 | COc1ccc(NS(=O)(=O)CSc2nc3ncccc3[nH]2)cc1OC | 
36 | 8.30 | 8.30 | 4.74 |  | COc1ccc(NC(=O)CSc2nc3c(N)ncnc3[nH]2)cc1OC | 
37 | 6.90 | 6.90 | 5.12 |  | COc1ccc(NC(=O)CSc2nc3c(C)ccnc3[nH]2)cc1OC | 
38 |  |  |  | 50 | CC(=O)c1cccc(NC(=O)CSc2nc3cccnc3[nH]2)c1 | 
39 |  |  |  | 45 | N#Cc1cccc(NC(=O)CSc2nc3cccnc3[nH]2)c1 | 
40 |  |  |  | 2 | Cc1ccc(NC(=O)CSc2nc3cccnc3[nH]2)c(Cl)c1 | 
41 | 5.09 | 5.09 | 4.37 |  | COc1ccc(NC(=O)CSc2nc3c(OC)nc(N)nc3[nH]2)cc1OC | 
42 | 6.00 | 6.00 | 4.47 |  | CCOc1nc(N)nc2[nH]c(SCC(=O)Nc3ccc(OC)c(OC)c3)nc12 | 
43 |  |  |  | 30 | O=C(CSc1nc2cccnc2[nH]1)Nc1ccc(F)cc1 | 
44 |  |  |  | 27 | COc1ccc(NC(=O)CSc2nc3ccc(N4CCCCC4)nc3[nH]2)cc1OC | 
45 |  |  |  | 34 | COc1ccc(NC(=O)CSc2nc3ccccc3[nH]2)cc1OC | 
46 |  |  |  | 43 | CCn1c(=O)[nH]c(=O)c2nc(SCC(=O)Nc3ccc(OC)c(OC)c3)[nH]c21 | 
47 | 6.82 | 6.82 | 4.57 |  | COc1ccc(NC(=O)CSc2nc3c(N)nc(SC)nc3[nH]2)cc1OC | 
48 | 4.96 | 4.96 | 4.05 |  | COc1ccc(NC(=O)CSc2nc3c(OC(C)C)nc(N)nc3[nH]2)cc1OC | 
49 | 7.35 | 7.35 | 4.53 |  | COc1ccc(NC(=O)CSc2nc3cnccc3[nH]2)cc1OC | 
50 |  |  |  | 0 | COc1ccc(CNC(=O)CSc2nc3cccnc3[nH]2)cc1OC | 
51 |  |  |  | 19 | O=C(CSc1nc2cccnc2[nH]1)Nc1ccccc1Cl | 
